RGS4 block = inhibitors of human RGS4 | P49798 | HEK293 M3R/RGS4 inducible, Fluo-4 calcium flux; stronger effect = higher value; triggered by carbachol at its EC20 | B-score at 10 µM | 310,000 compounds, 0.45% hits;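 active = B-score, a plate-corrected calcium signal, over three deviations above library mean, with baseline fluorescence within five deviations of library mean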;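 note: RGS4 expression induced by doxycycline in cells with stable M3 receptor; B-score is computed from the integrated fluorescence ratio over baseline after carbachol; higher B-score means a larger calcium signal and so more RGS4 inhibition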
Target sequence (P49798 whole entry, looked up): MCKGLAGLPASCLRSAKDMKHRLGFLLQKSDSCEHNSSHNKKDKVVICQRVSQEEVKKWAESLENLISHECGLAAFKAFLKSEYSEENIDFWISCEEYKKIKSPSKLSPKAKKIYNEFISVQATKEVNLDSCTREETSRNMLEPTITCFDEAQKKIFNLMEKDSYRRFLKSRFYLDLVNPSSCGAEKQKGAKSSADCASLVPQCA
MrgX1 ag = agonists of human MrgX1 receptor; Q96LB2; MrgX1-HEK293 cells, Fluo-4 calcium fluorescence, agonist mode; stronger effect = higher value; B-score at 10 µM; 310,000 compounds, 0.44% hits; AID 588627;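 active = calcium response B-score plate-corrected fluorescence ratio at least 3 library SD, with starting fluorescence B-score inside 5 SD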
Target sequence (Q96LB2 whole entry, looked up): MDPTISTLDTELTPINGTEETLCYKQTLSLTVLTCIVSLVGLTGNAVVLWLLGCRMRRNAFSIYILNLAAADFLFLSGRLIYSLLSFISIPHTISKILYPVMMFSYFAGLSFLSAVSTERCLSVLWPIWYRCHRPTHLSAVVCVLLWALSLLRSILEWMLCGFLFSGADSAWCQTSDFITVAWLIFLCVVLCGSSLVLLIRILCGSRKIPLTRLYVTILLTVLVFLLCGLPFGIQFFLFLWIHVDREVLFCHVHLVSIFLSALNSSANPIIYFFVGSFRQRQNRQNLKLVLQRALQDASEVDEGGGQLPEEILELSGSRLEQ
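Material: MrgX1-expressing HEK293 cells / Dosing: compound as first of three additions / Incubation: overnight seeding, then 1 h dark dye loading / Signal: Fluo-4 NW calcium fluorescence / Evaluation: B-scored fluorescence response ratio / Benchmarks: positive and negative control wells on each plate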
MrgX1 antag = human MrgX1 receptor antagonism, primary screen; MRGX1-HEK293 calcium flux, Fluo-4, BAM8-22 antagonism; stronger effect = lower value; 310,000 compounds, 1.3% hits; Q96LB2; B-score at 10 µM; AID 588676;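 active = calcium-response B-score plate-corrected more than 3 library SD below zero, starting fluorescence within 5 deviations, no agonist response on first addition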;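 note: peak minus trough fluorescence over baseline after final BAM8-22 challenge near maximal dose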
RGS4 act = potentiators or activators of RGS4. HEK293 M3R/inducible RGS4, carbachol calcium flux Fluo4; stronger effect = lower value. B-score at 10 µM. AID 463111. 310,000 compounds, 0.92% hits;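 active = B-score of the integrated calcium signal more than 4 SD below the library mean, with starting fluorescence not abnormally high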;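 note: negative B-score means reduced calcium response which marks RGS4 activation or potentiation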
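test system = HEK293 cells with stable M3R and inducible RGS4 | schedule = recording 10 s baseline at 1 Hz, 100 s post-agonist | technique = Fluo4-AM (2 µM) calcium-flux fluorescence, kinetic read | measure = Agonist-evoked peak-minus-minimum fluorescence over baseline, integrated ratio, B score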
MrgX1 allo act = human MrgX1 positive allosteric modulation, primary screen. AID 588675. MrgX1-HEK293, Fluo-4 calcium flux, FDSS; stronger effect = higher value. 310,000 compounds, 0.63% hits. Q96LB2. B-score at 10 µM;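 active = plate-corrected calcium response at least 3 library SD above typical, normal starting fluorescence, not activating the receptor alone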;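 note: compound read alongside a low EC10 to EC30 dose of BAM8-22 agonist; peak minus trough fluorescence over baseline measured at the second addition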
RGS4 inh valid = RGS4 inhibitor validation. 1,700 compounds, 65% hits. AID 492999. calcium response, % at 10 µM. HEK293 M3R/RGS4, carbachol calcium Fluo-4 fluorescence; carbachol added at its EC20; 0 = buffer wells, 100 = carbachol control. shares compounds with RGS4 block;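 active = duplicate-averaged calcium response above the buffer-only control mean plus 5 SD of those controls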;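 note: integrated fluorescence ratio F max minus min over baseline F0; higher response in RGS4-induced cells means RGS4 inhibition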
RGS4 uninduced = counter-screen for RGS4 inhibitors: effect in non-induced cells. shares compounds with RGS4 block. HEK293 M3R non-induced, carbachol calcium Fluo-4; submaximal (EC20) carbachol stimulus; buffer wells 0%, carbachol control wells 100%. activity (percent), % at 10 µM. 1,900 compounds, 20% hits; call rule not given here;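 note: RGS4 induction absent so cells express M3R without RGS4; higher means more calcium signal and flags a non-specific hit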
M3R basal Ca ctr = second counter-screen for RGS4 inhibitors: non-induced cells without carbachol | shares compounds with RGS4 block | HEK293 M3R/RGS4 non-induced, Fluo-4 calcium, no carbachol; normalised: buffer wells 0%, carbachol wells 100% | calcium response (agonist-mode artifact), % at 10 µM | 1,900 compounds, 22% hits | AID 493001;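 active = duplicate-averaged calcium rise in uninduced cells above buffer wells' mean plus 5 SD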
A number is an active result; n = inactive; x = no result given. In the library only some 3.5% were active in any assay of this set; here they are far more common.

SMILES	RGS4 block	MrgX1 ag	MrgX1 antag	RGS4 act	MrgX1 allo act	RGS4 inh valid	RGS4 uninduced	M3R basal Ca ctr
Cc1ccc(-c2nc3cnccn3c2Nc2ccccc2)o1	10.1	n	n	n	n	n	n	n
CC1CC(C)CN(C(=O)c2cc(-c3ccncc3)nc3ccccc23)C1 (centres undefined)	n	n	n	n	n	x	x	x
S=C(NCCc1ccccn1)Nc1ccc(Cl)c(Cl)c1	n	n	n	n	n	x	x	x
CN(CC(=O)Nc1ccc(Cl)c(C(F)(F)F)c1)C(=O)c1ccc(N2CCOCC2)c([N+](=O)[O-])c1	5.4	n	n	n	n	12%	n	7.5%
COC(=O)c1ccc(C(=O)OC)c(NC(=S)N2CCC(C(N)=O)CC2)c1	n	n	n	n	n	x	x	x
CCOc1ccccc1-n1nnnc1SCC(=O)NCc1ccco1	n	n	n	n	n	x	x	x
Cc1cccc(N(C(=O)CNC(=O)c2ccco2)C(C(=O)NC2CCCC2)c2cccnc2)c1C (centres undefined)	n	n	n	n	n	x	x	x
O=C(NCCc1ccccc1)C(=O)NCC1OCCN1S(=O)(=O)c1ccc(F)cc1 (centres undefined)	n	n	n	n	n	x	x	x
CC(=O)N1CCN(C(c2ccccc2)c2ccccc2)CC1	n	n	n	n	n	x	x	x
COc1ccc(-c2nc(-c3ccccc3)c(-c3cccs3)[nH]2)cc1OC	n	n	n	n	n	x	x	x
N#C/C(=C\c1cccs1)C(=O)c1ccccc1Cl	17.6	n	n	n	n	56.0%	n	8.5%
Cc1ccc(C)c(N(Cc2cc3ccc(C)cc3[nH]c2=O)C(=O)c2ccco2)c1	n	n	n	n	n	n	n	n
CCOc1cc(/C=N/NC(=O)c2ccncc2)ccc1OC(=O)c1ccco1	n	n	n	n	n	x	x	x
O=C(NCCOC(=O)c1ccccc1)c1ccc([N+](=O)[O-])cc1	n	n	n	n	n	x	x	x
Cc1ccc(-c2cc(-c3ccc4c(c3)OCO4)c(C#N)c(N)n2)o1	8.82	n	n	n	n	n	n	n
CCN(CC)CCC(c1ccc2c(c1)OCO2)c1c(O)cc(OC)cc1OC (centres undefined)	n	n	n	n	n	x	x	x
O=C(N/N=C/c1cc([N+](=O)[O-])ccc1O)NC12CC3CC(CC(C3)C1)C2	7.9	n	n	n	n	12%	n	n
COc1ccc(NC(=O)c2ccc(-n3cncn3)c([N+](=O)[O-])c2)cc1OC	n	n	n	n	n	x	x	x
CC(C)C(=O)Nc1ccc(C(=O)NNC(=S)NC(=O)c2ccccc2[N+](=O)[O-])cc1	n	n	n	n	n	x	x	x
O=C1NN(c2cccc(Br)c2)C(=O)/C1=C\c1ccc(O)cc1	n	n	n	n	n	x	31.0%	n
Cc1ccc(NC(=O)c2nc[nH]c2C(=O)N[C@@H](C)c2ccccc2)cc1	5.7	n	n	n	n	29%	n	n
NS(=O)(=O)Cc1noc2ccccc12	n	n	n	n	n	x	x	x
COCc1cc(N2CCN(c3ccccc3F)CC2)nc(-c2ccccc2)n1	n	n	n	n	n	x	x	x
CC(NCC(O)COC1CCC(C(C)(C)C)CC1)c1ccccc1 (centres undefined)	10	n	n	n	n	5.0%	n	n
O=C(c1ccc2c(c1)OCO2)N1CCN(c2ccc(Cl)cc2)CC1	n	n	n	n	n	x	x	x
SMILES	RGS4 block	MrgX1 ag	MrgX1 antag	RGS4 act	MrgX1 allo act	RGS4 inh valid	RGS4 uninduced	M3R basal Ca ctr
CN(C)CCCNC(=S)N(CCO)Cc1cc2cc3c(cc2[nH]c1=O)OCO3	n	n	n	n	n	x	x	x
COC(=O)C(C)(C)ONC(=O)Nc1ccc(Br)cc1	n	n	n	n	n	x	x	x
Cc1cc(-c2csc(NC(=O)c3ccc(=O)[nH]c3)n2)c(C)n1Cc1ccccc1	n	n	n	n	n	x	x	x
COc1cc(/C=C2\S/C(=N/S(=O)(=O)c3ccc(C)cc3)NC2=O)c([N+](=O)[O-])cc1OC	n	n	n	n	n	n	38.5%	n
Cn1c(SCC(=O)N2CCCc3ccccc32)nnc1-c1c[nH]c2ccccc12	n	n	n	n	n	x	x	x
CCOc1ccccc1N1CCN(Cc2cn[nH]c2-c2ccc(F)cc2)CC1	6.78	n	n	n	n	43.5%	44.0%	n
CCOc1ccc(/C=C2\SC(=S)N(N3C(=O)C4CC4C3=O)C2=O)cc1 (centres undefined)	n	n	n	n	n	x	x	x
COc1ccccc1C(=O)Nc1ccc2c(c1)nc(CCNC(=O)c1ccco1)n2C	n	n	n	n	n	x	x	x
Oc1nc(Nc2ccc(Cl)cc2Cl)sc1/C=C1\C=Nc2ccccc21	5.73	n	n	n	n	10.5%	n	20.0%
CC(C)(C)C(=O)NNC(=O)c1cnccn1	n	n	n	n	n	x	x	x
COc1ccc(NC(=O)/C(C#N)=C/c2ccc(Sc3nncn3C)c([N+](=O)[O-])c2)cc1	6.85	n	n	n	n	18.5%	n	n
N#Cc1c(-c2ccco2)cc(C2CC2)nc1N	4.98	n	n	n	n	5.0%	n	n
Cn1cc(S(=O)(=O)Nc2cccc3ccccc23)c(=O)n(C)c1=O	n	n	n	n	n	x	x	x
COc1ccccc1C(=O)Nc1ccc2c(c1)C(=O)NC2=O	n	n	n	n	n	x	x	x
O=C(CSCC(=O)N1CCN(c2ccccc2)CC1)Nc1nc(-c2ccc(Cl)s2)cs1	n	n	n	n	n	n	n	n
O=C(N/N=C/c1ccc(-c2ccc([N+](=O)[O-])cc2)o1)[C@H]1C[C@@H]1c1ccccc1	n	n	n	n	n	n	n	39.0%
Cc1ccc(-c2cc(C(F)F)nc(NCc3cccnc3)n2)cc1	7.72	n	n	n	n	n	n	n
Cc1ccc(C(=O)NC(C#N)=C(Cl)Cl)cc1	9.82	x	x	n	x	21.0%	n	n
NC(=O)CC(NC(=O)Cc1ccc(Br)cc1)c1ccc(NC2CCC2)c([N+](=O)[O-])c1 (centres undefined)	n	n	n	n	n	x	n	n
CC(=O)N1[C@H](C)C=C[C@]1(Cc1ccccc1)C(=O)NCCN1CCOCC1	n	n	n	n	n	x	x	x
COc1ccc(Nc2nc(N3CCCCC3)nc(N3CCCCC3)n2)c(OC)c1	5.49	n	n	n	n	9.0%	n	n
Cc1c(C(=O)O)sc2nc(-c3cccs3)cc(C(F)(F)F)c12	n	n	n	n	n	x	x	x
O=C(Nc1nnc(SCC(=O)N2CCCC2)s1)C1CC(=O)N(c2ccc(F)cc2)C1 (centres undefined)	n	n	n	n	n	x	x	x
